Where two headings read alike, the source gives them in different places.
Tests used:
Tdp1 [1] = target: T1, Tdp1 (Homo sapiens, UniProt Q9NUW8); assay: Tdp1 gel-based assay with recombinant human Tdp1 and N14Y DNA substrate; type: biochemical; conditions: for Tdp1 inhibition (in words): highest tested concentration 333 μM
Tdp1 [2] = target: T1, Tdp1; assay: SPR binding to immobilized Tdp1; conditions: dilution series 0.39-50 μM
Method in brief: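 Tdp1 (1 μM) was pre-bound for 20 min with 2 μM 3′-phosphate 14-mer oligo in 10 mM Na acetate pH 4.5 to shield active-site amines, then amine-coupled to a CM5 chip (~6000 RU), with a Tdp1-free reference surface. Test compound was injected at 30 μL/min, 25 °C, in 50 mM Tris/HCl pH 7.5, 80 mM KCl, 5% DMSO. Referencing used buffer cycles and a DMSO calibration; NaCl/DMSO regeneration.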

[3] = test system: N14Y oligomer (biotin-[…]-Tyr); assay: SPR binding to immobilized tyrosyl-labeled oligonucleotide; conditions: dilution series 0.39-50 μM

T1 sequence (Q9NUW8 whole entry): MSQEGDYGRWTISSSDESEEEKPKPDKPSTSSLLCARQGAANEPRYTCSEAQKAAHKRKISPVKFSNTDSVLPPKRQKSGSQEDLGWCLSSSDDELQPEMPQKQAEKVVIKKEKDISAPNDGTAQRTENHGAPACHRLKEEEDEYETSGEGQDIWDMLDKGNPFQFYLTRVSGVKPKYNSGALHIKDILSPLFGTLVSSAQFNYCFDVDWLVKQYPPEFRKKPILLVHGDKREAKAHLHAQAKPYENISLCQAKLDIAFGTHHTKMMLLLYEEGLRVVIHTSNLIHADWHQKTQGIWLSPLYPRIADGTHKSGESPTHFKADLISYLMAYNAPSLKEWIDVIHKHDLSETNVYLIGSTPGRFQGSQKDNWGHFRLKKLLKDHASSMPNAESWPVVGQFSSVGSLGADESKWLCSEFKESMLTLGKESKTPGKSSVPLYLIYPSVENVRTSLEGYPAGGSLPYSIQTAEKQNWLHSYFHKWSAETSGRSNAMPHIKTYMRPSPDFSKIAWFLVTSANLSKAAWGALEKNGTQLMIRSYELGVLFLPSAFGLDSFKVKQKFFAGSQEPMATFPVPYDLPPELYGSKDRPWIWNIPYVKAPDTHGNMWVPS

Row | Molecule | IC50 (Tdp1 [1]) | Tdp1 inhibition (in words) (Tdp1 [1]) | also measured
1 | O=C1NC(=S)/C(=C/c2ccc(O)c(O)c2O)S1 [Compound 50, (Z)-4-Thioxo-5-(2,3,4-trihydroxybenzylidene)thiazolidin-2-one] | – | – | binding to Tdp1 (SPR) (Tdp1 [2]): concentration-dependent binding; binding to N14Y oligomer (SPR) [3]: No binding
2 | N#CC(C#N)=Cc1cc(O)c(O)c(O)c1 [Compound 7] | – | completely inactive | –
3 | N#C/C(=C\c1ccc(O)c(O)c1)C(=O)NCc1ccccc1 [Compound 6] | – | completely inactive | –
4 | O=C1NC(=S)/C(=C/c2ccc(P(=O)(O)O)cc2)S1 [Compound 74, (Z)-(4-((2-Oxo-4-thioxothiazolidin-5-ylidene)methyl)phenyl)-phosphonic Acid] | – | – | fold improvement in potency over 44 (Tdp1 [1]; Tdp1 IC50 vs compound 44): 7.3 fold
5 | (Z)-5-(2-Bromobenzylidene)-4-thioxothiazolidin-2-one [Compound 62] | – | – | IC50 (Tdp1 [1]; read-out: Tdp1 IC50, recombinant human Tdp1, gel-based assay): 30 ± 12 µM
6 | N#C/C(=C\c1ccc(O)c(O)c1)C(=O)O [Compound 4] | – | completely inactive | –
7 | N#C/C(=C\c1ccc(O)c(O)c1)C(N)=O [Compound 5] | – | completely inactive | –

Continued, in another order:

Row | IC50 (Tdp1 [1]) | Tdp1 inhibition (in words) (Tdp1 [1]) | Molecule | also measured
8 | 111 to 333 µM | – | O=C1NC(=O)/C(=C/c2ccc(O)c(O)c2)S1 [Compound 39, (Z)-5-(3,4-Dihydroxybenzylidene)thiazolidine-2,4-dione] | –
9 | 111 to 333 µM | – | O=C1NC(=S)N(Cc2ccccc2)/C1=C\c1ccc(F)cc1 [Compound 37, (Z)-1-Benzyl-5-(4-fluorobenzylidene)-2-thioxoimidazolidin-4-one] | –
10 | 111 to 333 µM | – | O=C1/C(=C/c2ccc3[nH]ccc3c2)NC(=S)N1c1ccccc1 [Compound 34, (Z)-5-((1H-Indol-5-yl)methylene)-3-phenyl-2-thioxoimidazolidin-4-one] | –

From PMC7479925 (Journal of medicinal chemistry, 2012)
